In data set [1] the target is 11-beta-hydroxysteroid dehydrogenase 1 (Mus musculus, UniProt P50172). Briefly: Inhibition of recombinant mouse 11beta-HSD1 expressed in HEK293 cell microsomes using [3H]cortisone as substrate after 4 hrs by homogeneous immuno-radiometric scintillation proximity assay.
For data set [2], the target named is T1, Nuclear receptor subfamily 1 group I member 2 (Homo sapiens, UniProt O75469).
T1 sequence (O75469 whole entry): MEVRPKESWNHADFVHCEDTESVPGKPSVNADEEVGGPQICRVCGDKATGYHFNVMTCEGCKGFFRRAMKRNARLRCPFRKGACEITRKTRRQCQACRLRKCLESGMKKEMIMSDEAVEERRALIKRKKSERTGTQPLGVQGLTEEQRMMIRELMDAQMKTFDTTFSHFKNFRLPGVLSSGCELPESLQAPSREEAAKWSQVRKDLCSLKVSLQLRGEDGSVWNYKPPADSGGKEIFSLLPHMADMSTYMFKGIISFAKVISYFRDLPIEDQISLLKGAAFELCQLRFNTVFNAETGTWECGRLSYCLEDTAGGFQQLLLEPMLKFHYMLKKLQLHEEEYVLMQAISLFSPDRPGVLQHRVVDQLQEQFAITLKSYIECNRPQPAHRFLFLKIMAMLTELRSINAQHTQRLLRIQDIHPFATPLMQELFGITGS
Briefly: Activation of PXR (unknown origin). The class given is ADME.

Data set [3] deals with 11-beta-hydroxysteroid dehydrogenase 1 (Homo sapiens, UniProt P28845). The experiment in a line: Inhibition of recombinant human 11beta-HSD1 expressed in HEK293 cell microsomes using [3H]cortisone as substrate after 4 hrs by homogeneous immuno-radiometric scintillation proximity assay. The format is cell-based.
The nature of data set [4]: Inhibition of recombinant cynomolgus monkey 11beta-HSD1 expressed in HEK293 cell microsomes using [3H]cortisone as substrate after 4 hrs by homogeneous immuno-radiometric scintillation proximity assay. The arrangement: species or system Macaca fascicularis.
In data set [5] the test system is Mus musculus. Briefly: In-vivo inhibition of 11beta-HSD1 in po dosed diet induced obese mouse assessed as reduction in conversion of dehydrocorticosterone to corticosterone pretreated for 30 to 60 mins followed by dehydrocorticosterone addition and measured after 30 to 120 mins by enzyme immunosorbent assay. The format is functional.
Another data set has as its system Cynomolgus monkey. Briefly: In-vivo inhibition of 11beta-HSD1 in po cynomolgus monkey assessed as reduction in conversion of dehydrocorticosterone to corticosterone pretreated for 30 to 60 mins followed by dehydrocorticosterone addition and measured after 30 to 120 mins by enzyme immunosorbent assay. The format is functional. To be noted: Macaca fascicularis.
The nature of data set [6]: Selectivity ratio of ED50 for inhibition of 11beta-HSD1 in po dosed diet induced obese mouse to ED50 for inhibition of 11beta-HSD1 in po cynomolgus monkey. The class given is functional.
Data set [7] concerns Mus musculus. Briefly: Ex vivo inhibition of 11beta-HSD1 in diet induced obese mouse adipose tissue assessed as reduction in conversion of dehydrocorticosterone to corticosterone administered via oral gavage pretreated for 3 hrs followed by dehydrocorticosterone addition by LC-MS analysis. The class given is functional.
Data set [8] concerns Mus musculus. Briefly: Selectivity ratio of ED50 for inhibition of 11beta-HSD1 in po dosed diet induced obese mouse to ED50 for ex vivo inhibition of 11beta-HSD1 in diet induced obese mouse adipose tissue administered via oral gavage. The class given is functional.
Data set [9] is described as follows: Oral bioavailability in Balb/C mouse at 10 mg/kg by LC-MS/MS analysis. The format is ADME, organism-based. To be noted: in vivo. The method, boiled down: (§1)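 Given orally as a homogenized suspension, to mouse and to cynomolgus monkey.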
Data set [10] in a line: Ratio of drug level in adipose tissue to plasma in diet induced obese mouse administered via oral gavage. The format is ADME. To be noted: adipose tissue and plasma.
Data set [11] in a line: Volume of distribution at steady state in Balb/C mouse at 5 mg/kg, iv by LC-MS/MS analysis. The class given is ADME, organism-based. To be noted: in vivo, read-out: Vdss.
Data set [12] is described as follows: Volume of distribution at steady state in cynomolgus monkey at 1 mg/kg, iv by LC-MS/MS analysis. To be noted: in vivo, read-out: Vdss. The format is ADME, organism-based, Macaca fascicularis.
Data set [13] in a line: Total plasma clearance in Balb/C mouse at 5 mg/kg, iv by LC-MS/MS analysis. The class given is ADME, organism-based.
The nature of data set [14]: Total plasma clearance in cynomolgus monkey at 1 mg/kg, iv by LC-MS/MS analysis. The format is ADME, organism-based, Macaca fascicularis.
A short description of data set [15]: Oral bioavailability in cynomolgus monkey at 1.47 mg/kg by LC-MS/MS analysis. The format is ADME, organism-based, Macaca fascicularis. To be noted: in vivo. A digest of the protocol: as §1
Data set [16] is described as follows: Permeability of the compound by PAMPA. The class given is ADME. To be noted: read-out: permeability.
Data set [17] is described as follows: Protein binding in human plasma. The settings on record: read-out: PPB (converted). The class given is ADME, cell-free.
The nature of data set [18]: Protein binding in cynomolgus monkey plasma. The format is ADME, cell-free, Macaca fascicularis. To be noted: read-out: PPB (converted).
Data set [19] is described as follows: Protein binding in mouse plasma. To be noted: read-out: PPB (converted). The format is ADME, cell-free.
For the next data set, the target named is Cytochrome P450 3A4 (Homo sapiens, UniProt P08684). The experiment in a line: Inhibition of human CYP3A4. The class given is ADME.
Another data set has as its target Cytochrome P450 2C9 (Homo sapiens, UniProt P11712). Briefly: Inhibition of human CYP2C9. The class given is ADME.
The target in another data set is Cytochrome P450 2C19 (Homo sapiens, UniProt P33261). Briefly: Inhibition of human CYP2C19. The format is ADME.
For the next data set, the target named is Cytochrome P450 2D6 (Homo sapiens, UniProt P10635). The experiment in a line: Inhibition of human CYP2D6. The format is ADME.
The target in the next data set is T2, Cytochrome P450 1A2 (Homo sapiens, UniProt P05177).
T2 sequence (P05177 whole entry): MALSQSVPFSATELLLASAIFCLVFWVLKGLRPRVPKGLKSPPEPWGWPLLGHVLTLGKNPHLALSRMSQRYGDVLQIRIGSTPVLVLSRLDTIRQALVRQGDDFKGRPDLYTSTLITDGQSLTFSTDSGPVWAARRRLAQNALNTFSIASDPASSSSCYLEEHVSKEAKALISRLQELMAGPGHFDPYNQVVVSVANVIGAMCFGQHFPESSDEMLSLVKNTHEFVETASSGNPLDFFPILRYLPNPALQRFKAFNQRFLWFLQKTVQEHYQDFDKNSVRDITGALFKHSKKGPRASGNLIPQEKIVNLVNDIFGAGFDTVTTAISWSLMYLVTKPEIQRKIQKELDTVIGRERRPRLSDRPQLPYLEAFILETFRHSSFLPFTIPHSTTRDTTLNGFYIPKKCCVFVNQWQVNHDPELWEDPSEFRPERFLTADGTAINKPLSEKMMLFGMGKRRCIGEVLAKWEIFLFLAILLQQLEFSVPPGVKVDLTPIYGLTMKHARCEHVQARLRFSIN
The experiment in a line: Inhibition of human CYP1A2. The class given is ADME.

Data set [20] can be described thus: Ratio of drug level in liver to plasma in diet induced obese mouse administered via oral gavage. The class given is ADME. To be noted: liver and plasma.
A short description of data set [21]: Stability in human microsomes assessed as parent compound remaining after 30 mins. The format is ADME, Microsome. The settings on record: read-out: Stability.
Data set [22] is described as follows: Stability in mouse microsomes assessed as parent compound remaining after 30 mins. The class given is ADME, Microsome. To be noted: read-out: Stability.
Data set [23] is described as follows: Stability in rat microsomes assessed as parent compound remaining after 30 mins. The class given is ADME, Microsome. The settings on record: read-out: Stability.
Data set [24] in a line: Stability in cynomolgus monkey microsomes assessed as parent compound remaining after 30 mins. The settings on record: read-out: Stability. The class given is ADME, Macaca fascicularis, Microsome.
Data set [25] concerns the target T3, hERG (KCNH2) (Homo sapiens, UniProt Q12809). Briefly: Inhibition of human ERG at 10 uM by whole-cell patch clamp method relative to control.
Data set [26] addresses T3, hERG (KCNH2). The experiment in a line: Inhibition of human ERG at 30 uM by whole-cell patch clamp method relative to control.
Data set [27] can be described thus: Genotoxicity in Escherichia coli by SOS chromotest. The class given is toxicity.
Data set [28] can be described thus: Genotoxicity in Salmonella typhimurium by Ames test. The class given is toxicity. The settings on record: salmonella enterica subsp. enterica serovar typhimurium.
Data set [29] is described as follows: Toxicity in mouse up to 100 mg/kg, po administered as single dose. The format is organism-based. To be noted: in vivo.
Data set [30] in a line: Toxicity in cynomolgus monkey assessed as emesis up to 100 mg/kg, po administered as single dose. The class given is organism-based, Macaca fascicularis. The settings on record: in vivo.
A short description of data set [31]: Efflux ratio of permeability from basolateral to apical side over apical to basolateral side in human Caco2 cells at 3 uM. The settings on record: caco-2, 3 µM.

The structures appear in SMILES notation. Bounds are passed on as bounds.

Chain of 11-beta-hydroxysteroid dehydrogenase 1 (Mus musculus, UniProt P50172) (P50172 whole entry): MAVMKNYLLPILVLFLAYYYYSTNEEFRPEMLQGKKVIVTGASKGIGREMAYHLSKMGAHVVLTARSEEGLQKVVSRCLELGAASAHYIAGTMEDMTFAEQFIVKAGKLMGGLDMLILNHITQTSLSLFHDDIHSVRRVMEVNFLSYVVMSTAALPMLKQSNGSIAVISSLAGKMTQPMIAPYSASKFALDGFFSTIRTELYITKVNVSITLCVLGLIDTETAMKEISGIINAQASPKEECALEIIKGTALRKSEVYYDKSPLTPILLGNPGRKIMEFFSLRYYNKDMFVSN
T3 sequence (Q12809 whole entry): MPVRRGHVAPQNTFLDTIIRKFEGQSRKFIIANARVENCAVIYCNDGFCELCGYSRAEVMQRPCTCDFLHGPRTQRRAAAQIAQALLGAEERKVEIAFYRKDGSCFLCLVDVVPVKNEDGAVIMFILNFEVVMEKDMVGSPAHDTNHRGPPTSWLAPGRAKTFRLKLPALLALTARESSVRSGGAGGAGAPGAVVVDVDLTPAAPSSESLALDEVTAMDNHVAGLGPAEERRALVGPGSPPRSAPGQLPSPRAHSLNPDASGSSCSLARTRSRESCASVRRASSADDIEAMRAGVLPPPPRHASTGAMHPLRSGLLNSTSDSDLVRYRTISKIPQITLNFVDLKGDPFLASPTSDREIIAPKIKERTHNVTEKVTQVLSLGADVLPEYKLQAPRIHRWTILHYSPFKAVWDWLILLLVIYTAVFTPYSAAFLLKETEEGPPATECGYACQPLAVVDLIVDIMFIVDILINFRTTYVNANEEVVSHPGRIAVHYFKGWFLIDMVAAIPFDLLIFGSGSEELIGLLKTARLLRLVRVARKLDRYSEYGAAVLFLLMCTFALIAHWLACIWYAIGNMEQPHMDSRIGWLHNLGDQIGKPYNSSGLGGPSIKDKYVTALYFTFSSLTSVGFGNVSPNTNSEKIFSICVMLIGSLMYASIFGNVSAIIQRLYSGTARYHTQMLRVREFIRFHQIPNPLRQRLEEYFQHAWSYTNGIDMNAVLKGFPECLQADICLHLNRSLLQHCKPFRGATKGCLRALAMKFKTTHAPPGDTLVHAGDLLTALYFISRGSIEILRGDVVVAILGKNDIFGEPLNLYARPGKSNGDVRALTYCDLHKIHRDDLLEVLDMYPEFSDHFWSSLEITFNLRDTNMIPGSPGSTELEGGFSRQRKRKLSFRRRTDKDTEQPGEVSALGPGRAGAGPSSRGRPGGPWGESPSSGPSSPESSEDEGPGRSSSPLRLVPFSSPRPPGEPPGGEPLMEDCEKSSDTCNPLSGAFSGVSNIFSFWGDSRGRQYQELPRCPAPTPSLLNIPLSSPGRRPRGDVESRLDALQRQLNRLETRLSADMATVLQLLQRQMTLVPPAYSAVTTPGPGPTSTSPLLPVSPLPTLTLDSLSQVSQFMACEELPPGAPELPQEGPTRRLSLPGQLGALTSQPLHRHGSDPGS
Chain of Cytochrome P450 3A4 (P08684 whole entry): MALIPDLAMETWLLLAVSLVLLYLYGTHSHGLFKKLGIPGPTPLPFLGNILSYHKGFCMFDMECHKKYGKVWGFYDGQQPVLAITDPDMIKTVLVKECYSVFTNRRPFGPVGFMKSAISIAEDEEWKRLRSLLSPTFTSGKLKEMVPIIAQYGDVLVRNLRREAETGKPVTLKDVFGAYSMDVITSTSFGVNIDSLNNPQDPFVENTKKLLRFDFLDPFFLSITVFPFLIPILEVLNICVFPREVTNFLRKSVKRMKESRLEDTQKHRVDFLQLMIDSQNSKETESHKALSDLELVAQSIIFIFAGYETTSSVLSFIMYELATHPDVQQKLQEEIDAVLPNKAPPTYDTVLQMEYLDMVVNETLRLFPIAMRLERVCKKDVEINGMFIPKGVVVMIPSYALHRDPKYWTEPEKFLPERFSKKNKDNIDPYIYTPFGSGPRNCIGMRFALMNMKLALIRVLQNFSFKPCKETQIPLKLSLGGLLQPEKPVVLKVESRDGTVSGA
Chain of Cytochrome P450 2D6 (P10635 whole entry): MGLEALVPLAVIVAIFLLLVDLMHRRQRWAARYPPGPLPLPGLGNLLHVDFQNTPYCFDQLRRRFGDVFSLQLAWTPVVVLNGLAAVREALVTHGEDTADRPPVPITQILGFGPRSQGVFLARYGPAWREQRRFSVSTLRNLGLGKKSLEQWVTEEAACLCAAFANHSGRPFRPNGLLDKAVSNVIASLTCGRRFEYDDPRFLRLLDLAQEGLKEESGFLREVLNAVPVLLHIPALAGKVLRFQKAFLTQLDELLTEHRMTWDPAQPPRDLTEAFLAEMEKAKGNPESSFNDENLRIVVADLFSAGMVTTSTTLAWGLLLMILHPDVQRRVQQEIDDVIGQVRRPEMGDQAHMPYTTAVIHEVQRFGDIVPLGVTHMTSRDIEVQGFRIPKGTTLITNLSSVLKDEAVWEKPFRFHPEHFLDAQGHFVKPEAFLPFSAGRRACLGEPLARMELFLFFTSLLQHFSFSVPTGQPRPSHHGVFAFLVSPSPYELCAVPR
Chain of Cytochrome P450 2C9 (P11712 whole entry): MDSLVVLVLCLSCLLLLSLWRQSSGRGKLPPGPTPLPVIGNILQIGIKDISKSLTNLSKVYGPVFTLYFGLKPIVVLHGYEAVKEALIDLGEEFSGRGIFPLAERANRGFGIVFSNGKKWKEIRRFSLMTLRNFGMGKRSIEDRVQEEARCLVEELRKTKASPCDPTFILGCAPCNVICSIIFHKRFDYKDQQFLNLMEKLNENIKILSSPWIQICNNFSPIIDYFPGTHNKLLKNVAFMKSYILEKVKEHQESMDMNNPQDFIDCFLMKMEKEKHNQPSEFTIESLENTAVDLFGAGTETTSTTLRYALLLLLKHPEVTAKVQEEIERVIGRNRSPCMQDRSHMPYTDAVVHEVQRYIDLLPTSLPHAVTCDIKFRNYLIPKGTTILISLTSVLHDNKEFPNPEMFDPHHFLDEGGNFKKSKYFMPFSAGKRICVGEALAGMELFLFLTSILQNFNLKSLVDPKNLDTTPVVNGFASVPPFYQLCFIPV
Chain of 11-beta-hydroxysteroid dehydrogenase 1 (Homo sapiens, UniProt P28845) (P28845 whole entry): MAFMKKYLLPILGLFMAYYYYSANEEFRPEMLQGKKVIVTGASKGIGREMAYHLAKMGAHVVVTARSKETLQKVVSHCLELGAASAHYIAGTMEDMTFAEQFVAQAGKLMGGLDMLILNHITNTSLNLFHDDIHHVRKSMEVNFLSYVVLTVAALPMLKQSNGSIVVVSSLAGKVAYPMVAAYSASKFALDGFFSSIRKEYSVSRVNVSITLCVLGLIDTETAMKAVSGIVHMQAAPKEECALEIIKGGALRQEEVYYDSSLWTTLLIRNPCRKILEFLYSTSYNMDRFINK
Chain of Cytochrome P450 2C19 (P33261 whole entry): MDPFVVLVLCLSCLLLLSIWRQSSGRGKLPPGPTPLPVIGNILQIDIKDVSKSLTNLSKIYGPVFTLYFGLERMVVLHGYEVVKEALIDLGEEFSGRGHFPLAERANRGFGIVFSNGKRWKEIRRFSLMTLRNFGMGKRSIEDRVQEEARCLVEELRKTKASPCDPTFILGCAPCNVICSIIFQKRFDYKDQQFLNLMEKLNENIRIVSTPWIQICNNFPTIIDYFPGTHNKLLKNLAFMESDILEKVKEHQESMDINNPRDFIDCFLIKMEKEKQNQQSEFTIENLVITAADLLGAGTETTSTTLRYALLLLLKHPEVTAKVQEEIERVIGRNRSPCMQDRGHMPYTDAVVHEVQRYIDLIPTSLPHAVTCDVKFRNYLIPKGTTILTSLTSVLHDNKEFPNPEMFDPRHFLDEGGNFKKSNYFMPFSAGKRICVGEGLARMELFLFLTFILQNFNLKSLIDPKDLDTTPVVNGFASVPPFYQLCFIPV

Regarding `OC(c1cccn2c(C3(c4ccc(Cl)cc4)CC3)nnc12)C1CC1` (stereo unspecified), the IC50 in [1] worked out at 8.06 µM. Moreover, the EC50 in data set [2] was determined as 48 µM.
In the same order, the values of `CC(C)(C(=O)O)c1cccn2c(C3(c4ccc(Cl)cc4)CC3)nnc12` are greater than 10 µM and greater than 50 µM.
With `OCc1cccn2c(C3(c4ccc(Cl)cc4)CC3)nnc12`, the IC50 in [1] came out at 3.8 µM. In addition, the response in [2] was half-maximal at 25 µM (EC50).
On the same counts, the results for `CC(C)(O)CCc1cccn2c(C3(c4ccc(Cl)cc4)CC3)nnc12` are greater than 10 µM and 3.6 µM.
For `CC(C)(O)c1cccn2c(C3(c4ccc(Cl)cc4)CC3)nnc12` [BMS-823778 FREE BASE], the Ki in data set [3] turned out to be 0.0009 µM; in data set [1], 0.38 µM; in data set [4] it was 0.007 µM. The IC50 in [1] is 0.6 µM; at Cytochrome P450 3A4, greater than 30 µM; at Cytochrome P450 2C9, greater than 30 µM; at Cytochrome P450 2C19, greater than 30 µM; against Cytochrome P450 2D6, greater than 30 µM; against Cytochrome P450 1A2, greater than 30 µM. Moreover, the EC50 in data set [2] was greater than 50 µM. The ED50 came out at 34 mg/kg in the data set with Mus musculus [5], 0.6 mg/kg in the data set with Cynomolgus monkey and 5.2 mg/kg in the data set on Mus musculus [7]. Also, the “Ratio ED50” value turned out to be 57 in [6] and 6.5 in the data set with Mus musculus [8]. In addition, the bioavailability in data set [9] was 44%; in [15] it was 100%. Moreover, the Kp in data set [10] was found to be 2.5; in data set [20], 3.5. The values for the Vd in [11] and in [12] were 1.2 L/kg and 2.3 L/kg, respectively. Moreover, the clearance was 2.3 mL/min/kg in data set [13] and 1.2 mL/min/kg in [14]. The Papp in data set [16] is greater than 50 ×10⁻⁶ cm/s. The fraction unbound was 0.15 in [17], 0.16 in data set [18] and 0.13 in data set [19]. The remaining at 0.5 h in [21], in [22], in data set [23] and in data set [24] was 96 to 100% each time. At hERG (KCNH2) [25], this compound displayed an inhibition at 10 µM of 19.8%. This compound also showed an inhibition at 30 µM against hERG (KCNH2) [26] of 31.2%. For the same compound, the Activity entry in data set [27] was “Non-Toxic”; in data set [28], “Non-Toxic”; in data set [29], “Non-Toxic”; in data set [30], “Toxic”. Further, the Ratio in data set [31] was less than 2.

These data come from ChEMBL document CHEMBL4325920, “Discovery of Clinical Candidate BMS-823778 as an Inhibitor of Human 11β-Hydroxysteroid Dehydrogenase Type 1 (11β-HSD-1)” (ACS Med Chem Lett, 2018).
